Screens deposited in PubChem BioAssay by several laboratories.
PostGolgi yeast: growth inhibition of a yeast mutant, post-Golgi transport screen | hit rate 0.9% among 98,000 | post-Golgi transport phenotypic cell assay | inhibition, % at 10 µM;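 also: yeast cells grown in 1536-well plates; yeast grown about 18 h at 30C before absorbance read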
Plk1 PBD FP: blocks phosphopeptide binding to human Plk1 polo box domain | P53350 | Plk1 PBD phosphopeptide binding, fluorescence polarization | inhibition, %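 (tested at about 20 µM)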 | hit rate 0.13% among 97,000; in the data active = inhibition above about 34%, passing the limit was not always enough
PostGolgi ctrl: yeast control strain growth, post-Golgi counter-screen; efflux-deficient yeast background strain, growth absorbance A615, 16 h; hit rate 5% among 98,000; inhibition, % at 10 µM
HIV Rev-RRE inh: inhibitors of HIV-1 Rev-RRE RNA interaction. P05866. Rev peptide-RRE RNA binding, FRET. inhibition, % at 8 µM. hit rate 0.79% among 97,000. AID 704;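 active = inhibition above the screen-wide mean plus 3 SD, cut at about 35% in these data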
Target sequence (P05866 whole entry, looked up): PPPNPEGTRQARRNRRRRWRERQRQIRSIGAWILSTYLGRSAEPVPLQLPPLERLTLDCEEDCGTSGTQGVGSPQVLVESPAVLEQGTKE
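Test system: Cy5-tagged RRE RNA duplex with fluorescein-tagged Rev peptide; Probe or stimulus: labelled Rev peptide; Schedule: 5 min preincubation and 15 min binding, 25 °C; Signal: FRET fluorescence readout; Evaluation: % inhibition from 671/540 nm acceptor-to-donor ratio, scaled between controls; Control set: DMSO and neomycin B.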
PLK1 inh: blocks human PLK1 kinase activity. recombinant PLK1 kinase, TR-FRET peptide phosphorylation. AID 619. inhibition, % at 10 µM. P53350. hit rate 0.53% among 97,000;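 active = inhibition of 50% or more in the single-concentration screen; inactive = inhibition below 50%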
EphB4 antag: blocks human EphB4 binding to ephrin-B2 | P54760 | EphB4 LBD / TNYL-RAW-Alexa532 peptide, fluorescence polarization | inhibition, % at 7 µM | hit rate 0.15% among 97,000 | AID 720;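 active = inhibition above the screen-wide mean inhibition plus 3 SD, cut at about 15% in these data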
Numbers stand for hits; - = inactive; . = no result given; [ ] = another dose, or the depositor's remark. The list is not random: actives were taken first. Their share in the collection is about 6.4%. Rule as the data show it, unless noted: active = inhibition above about 30%; inactive = the rest.

SMILES | PostGolgi yeast | Plk1 PBD FP | PostGolgi ctrl | HIV Rev-RRE inh | PLK1 inh | EphB4 antag
Cc1cc2n(n1)C(c1c[nH]c3ccccc13)Nc1ccccc1-2 (centres undefined) | - | - | 55 | - | - | -
c1cncc(-c2nn3c(Cn4nnc5ccccc54)nnc3s2)c1 | - | - | - | - | - | -
O=C(NCC(=O)N(Cc1ccccc1)C(C(=O)NC1CCCC1)c1ccco1)c1ccco1 (centres undefined) | - | - | - | - | - | -
CCCC(c1nnnn1Cc1ccc(OC)cc1)N1CCN(c2ccccc2)CC1 (centres undefined) | - | . | 31 | . | . | .
COc1ccc(C2(C(=O)N3CCOCC3)CCOCC2)cc1OC | - | - | - | - | - | -
CCCc1nnc(N2C(=O)c3cccc4cccc(c34)C2=O)s1 | - | - | - | - | - | -
Cc1ccc(NC(=O)c2cc([N+](=O)[O-])ccc2NCc2cccnc2)cc1Cl | - | - | 30.9 | - | - | -
Clc1ccc2[nH]cc(-c3nnnn3-c3ccc4ccccc4c3)c2c1 | - | - | - | - | - | -
COc1ccc(CN(C(=O)CNC(=O)c2ccco2)C(C(=O)NC2CCCC2)c2ccco2)cc1 (centres undefined) | - | - | 38.8 | - | - | -
COc1ccc(NS(=O)(=O)c2ccc3c(c2)Cc2ccccc2-3)cn1 | - | - | 64.6 | - | - | -
O=C(c1ccco1)N1CCN(CC(O)Cn2c3ccccc3c3ccccc32)CC1 (centres undefined) | - | - | - | - | - | -
COCCN(C(=O)C1CC1)c1nnc(-c2cccc(C)c2)s1 | - | - | - | - | - | -
CC1=NN(c2ccc(F)cc2)C(=O)C1C(c1cccc(O)c1)c1c(C)[nH]n(-c2ccc(F)cc2)c1=O (centres undefined) | - | - | 34.7 | - | - | -
CC(Oc1ccc(C(C)(C)C)cc1)c1ccnc2nc(/N=C/N(C)C)nn12 (centres undefined) | - | - | - | - | - | -
Clc1ccc2[nH]c3c(NCC4CCCO4)ncnc3c2c1 (centres undefined) | 37 | - | - | - | - | -
CSc1nnc2n(Cc3ccccc3)c(=O)c3c4c(sc3n12)COC(C(C)C)C4 (centres undefined) | - | - | - | - | - | -
COc1ccc(N/C(=C(/C(Cl)=C(Cl)Cl)[N+](=O)[O-])n2nnc3ccccc32)cc1OC | - | - | - | 38 | - | -
Cc1cccn2c(=O)c(C=Nc3ccccc3)c(NCc3ccco3)nc12 | - | - | - | - | - | -
Cc1cc(-c2ccco2)n2c(nc3ccccc32)c1C#N | - | - | - | 47 | - | -
O=C(CCC(=O)N(c1ccc(F)cc1)C(C(=O)NC1CCCC1)c1ccncc1)Nc1cccnc1 (centres undefined) | . | - | . | - | - | -
Cc1cc(SCC(=O)c2cc3ccccc3o2)nc2ccccc12 | - | - | - | 45.9 | - | -
Cc1cccc(NC(=O)c2cc3n(n2)C(C(F)(F)F)CC(c2ccc4c(c2)OCO4)N3)c1 (centres undefined) | - | - | 57.8 | - | - | -
O=C(Cc1ccc(F)cc1)c1ccc(O)cc1O | - | - | - | - | - | -
COc1ccc(C2C(C(=O)Nc3ccc4c(c3)OCCO4)c3ccccc3C(=O)N2C)cc1 (centres undefined) | - | - | 31 | - | - | -
CCn1c(C)cc(=S)c2ccccc21 | - | - | - | - | - | -
SMILES | PostGolgi yeast | Plk1 PBD FP | PostGolgi ctrl | HIV Rev-RRE inh | PLK1 inh | EphB4 antag
CCC(c1nnnn1Cc1cccs1)N1CCN(c2nc3ccccc3s2)CC1 (centres undefined) | - | . | 31.6 | . | . | .
CSc1nc2ncc3c(n2n1)CC1c2ccccc2CCN1C3=O (centres undefined) | - | - | 32 | - | - | -
O=c1c2ccccc2nnn1CSc1nnc(COc2ccc(Cl)cc2)n1Cc1ccco1 | 103 | - | 82 | - | - | -
CCOC(=O)C1CCCCN1C(=O)CCc1c(C)nc2cc(-c3ccccc3)nn2c1C (centres undefined) | - | - | 77.4 | - | - | -
CCOC(=O)C1CCCN(S(=O)(=O)c2cccc3cccnc23)C1 (centres undefined) | - | - | - | - | - | -
COc1ccc(NC(=O)COC(=O)c2c3c(nc4ccccc24)CCCC3)cc1Cl | 49 | - | 79 | - | - | -
CCOc1ccccc1N(CC(=O)Nc1ccc2c(c1)OCCO2)S(C)(=O)=O | - | - | 34 | - | - | -
C#CCOc1ccc(Br)cc1/C=N/O | - | - | - | - | - | -
CSc1nnc2n(C)c3c(c(=O)n12)C1(CCCC1)Cc1ccccc1-3 | - | - | 38.4 | - | - | -
CCCc1cc(-c2n[nH]c(C)c2-c2ccc(C(=O)OCC)o2)c(O)cc1O | - | - | - | - | - | -
Nc1nonc1-c1nc2ccccc2n1CC(=O)N/N=C\c1ccc(-c2ccc(Cl)cc2)o1 | - | - | - | - | - | -
Cc1nn(C)cc1C(=O)Nc1cc(Oc2ccc(Cl)cc2)cc([N+](=O)[O-])c1 | - | - | - | - | - | -
CC(C)(C)c1ccc(C(=O)NNC(=O)Cc2cccc3ccccc23)cc1 | - | - | 40 | - | - | -
O=C(Nc1ccc(Cl)cn1)c1ccc2ccccc2n1 | - | - | - | - | - | -
O=C1c2ccccc2-c2cccc(NS(=O)(=O)c3ccc(C(F)(F)F)cc3)c21 | - | - | - | 100[fluorescence artefact?] | - | -
CC(C)Oc1ccccc1C1CC(=O)Nc2cc3c(cc21)OCO3 (centres undefined) | - | - | 30.6 | - | - | -
O=C(CSc1nnc(-c2ccco2)n1Cc1ccccc1)c1ccc(F)cc1 | - | . | 32 | . | . | .
O=C(NC1CCCC1)C(c1ccsc1)N(C(=O)Cc1cccs1)c1ccc(F)cc1 (centres undefined) | 35.2 | - | - | - | - | -
O=S(=O)(c1ccc(Br)s1)N1CCC(Cc2ccccc2)CC1 | - | - | - | - | - | -
O=C(Nc1sc2c(c1C(=O)O)CCC2)c1cccs1 | - | - | - | - | - | -
O=C(Nc1nc(-c2ccccc2)cs1)NC1CCCCC1 | - | - | 50 | - | - | -
OC(COc1ccc2c(c1)OCO2)CN1CCc2ccccc2C1 (centres undefined) | - | - | - | - | - | -
O=C(O)CCc1nnc2n(Cc3ccc(F)cc3)c(=O)c3ccccc3n12 | 43.8 | - | - | - | - | -
COc1ccc(C(C)=O)cc1CSCCC#N | - | - | - | - | - | -
CCC(c1nnnn1CCc1ccccc1)N1CCN(C(=O)c2ccco2)CC1 (centres undefined) | - | - | - | - | - | -
CCSc1nc2c(c(=O)n(C)c(=O)n2C)n1Cc1ccc(Cl)cc1 | . | - | . | - | - | -
Fc1ccc(N2CCN(c3ccc4c(C(F)(F)F)cc(C(F)(F)F)nc4n3)CC2)cc1 | - | - | 75 | - | - | -
COc1ccc(C(C(=O)NC2CCCCC2)N(Cc2cccs2)C(=O)Cc2c[nH]c3ccccc23)cc1 (centres undefined) | - | - | - | - | - | -
COc1c2ccoc2nc2c(OC)c(OCC(O)C(C)(C)O)ccc12 (centres undefined) | - | - | - | - | - | -
Cc1cccc(NC(=O)CSc2nc(N)cc(N)n2)c1 | . | - | . | - | - | -
